LEDGF integ inh: blockers of LEDGF/p75-dependent integrase strand transfer – biochemical, TR-FRET, high throughput, primary screen; TR-FRET IN-LEDGF/p75 DNA integration, Eu/Cy5; inhibition, % at 3.7 µM; hit rate 0.64% among 370,000;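 active = inhibition above the screen-wide mean plus 3 SD, cut at about 13% in these data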;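 note: signal is the Cy5 over europium emission ratio at 671 and 618 nm; 0% = plate median of compound wells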
Rin1-Abl PPI inh: inhibitors of Rin1-Abl protein binding, primary screen, biochemical, TR-FRET. AID 588664, 2011. hit rate 0.4% among 360,000. inhibition, % at 7.35 µM; in the data active = inhibition above about 5%, passing the limit was not always enough
MBD2 DNA inh: inhibitors of MBD2 binding to methylated DNA, primary screen, biochemical, TR-FRET, DNA-binding domain, human; hit rate 0.31% among 370,000; MBD2 binding to methylated oligonucleotide; Methyl-CpG-binding domain protein 2 (Homo sapiens), Q9UBB5; inhibition, % at 4.4 µM; AID 686964, 2013; in the data active = inhibition above about 13%
UHRF1 binding: UHRF1 methylated DNA binding inhibitors, primary screen, counter-screen for MBD2 inhibitor project, biochemical, TR-FRET, human UHRF1, single concentration | UHRF1 binding to methylated oligo | AID 687016, 2013 | hit rate 0.75% among 370,000 | E3 ubiquitin-protein ligase UHRF1 (Homo sapiens), Q96T88 | inhibition, % at 4.4 µM; in the data active = inhibition above about 21%;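 note: UHRF1 SRA domain binding a hemimethylated CpG hairpin DNA probe; 0% = median of test compound wells and 100% = reference inhibitor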
TDP2 absorb: human TDP2 enzyme inhibitors, primary screen, biochemical, epi absorbance, recombinant enzyme; inhibition, % at 12.8 µM; Tyrosyl-DNA phosphodiesterase 2 (Homo sapiens), O95551; hit rate 0.34% among 370,000; AID 720702, 2013; T5PNP hydrolysis, p-nitrophenol absorbance 415 nm;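 active = inhibition above the mean of all tested compounds plus 3 SD, set per campaign, cut at about 25% in these data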;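 note: 0% = DMSO with enzyme and 100% = buffer with substrate but no TDP2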
Target sequence (O95551 whole entry, looked up): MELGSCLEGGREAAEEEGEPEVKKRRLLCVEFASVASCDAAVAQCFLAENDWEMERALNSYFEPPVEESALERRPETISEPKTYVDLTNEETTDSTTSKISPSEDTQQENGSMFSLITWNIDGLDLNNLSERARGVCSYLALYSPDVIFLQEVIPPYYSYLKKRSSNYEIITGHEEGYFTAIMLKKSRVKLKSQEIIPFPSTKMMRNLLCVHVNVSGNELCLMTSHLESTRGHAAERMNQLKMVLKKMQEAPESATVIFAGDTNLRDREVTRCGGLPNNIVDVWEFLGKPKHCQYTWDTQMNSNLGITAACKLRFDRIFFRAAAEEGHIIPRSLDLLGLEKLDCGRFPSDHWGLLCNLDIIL
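System – recombinant human TDP2 · Quantity – TDP2 enzyme at 120 nM final · Doses – single concentration, 12.8 µM nominal, with 1% DMSO · Incubation – 2 h at 37 °C · Measured by – epi absorbance of p-nitrophenol freed from T5PNP by hydrolysis · Read-out – % inhibition relative to enzyme-containing and enzyme-free wells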
* = called active by the depositor; . = no result given. The list is not random: actives were taken first. Their share in the collection is about 1.9%.

SMILES	LEDGF integ inh	Rin1-Abl PPI inh	MBD2 DNA inh	UHRF1 binding	TDP2 absorb
COc1ccc(CCN2C(=O)CCC2(C)c2nnnn2-c2c(C)cccc2C)cc1OC (configuration not stated)	-3	.	7	22*	11
Cc1c(NC(=O)/C=C/c2cn(-c3ccccc3)nc2-c2ccc(F)cc2)c(=O)n(-c2ccccc2)n1C	4	4	-4	47*	-10
CCOC(=O)c1cnc(SC)nc1N	0	2	1	0	5
O=C(CCNc1n[nH]c(=O)[nH]c1=O)N1CCCCC1	2	2	1	3	-8
Cc1cc(N2CCN(Cc3ccccc3)CC2)n2nc(C)nc2n1	5	.	1	1	6
COc1ccc(/C=C2/C(=O)N(c3ccccc3)N=C2C)cc1	.	8.1*	.	.	.
Cc1ccc(C)c(NC(=O)Cn2nnc(-c3ccncc3)n2)c1	2	.	0	-1	2
O=C(c1c[nH]c2ccc(F)cc2c1=O)N1CCCCCC1	2	0	4	-3	7
O=C(O)CCCNc1n[nH]c(=O)[nH]c1=O	1	0	1	26*	-8
CCCCNS(=O)(=O)/C=C/c1ccc(OC)cc1CNC(=O)OC(C)(C)C	-2	.	6	1	-8
O=C(Cn1nnc2ccccc2c1=O)NCCc1ccc(Cl)cc1Cl	0	-2	0	28*	5
Nc1c(Cl)ncnc1N/N=C/c1ccc2ccccc2n1	1	6.4*	-5	-11	-2
COc1ccc(NC(=O)CN(c2ccc(C)cc2)S(C)(=O)=O)c(OC)c1	-3	1	0	40*	-2
CC1CCCC(C)N1/N=C/c1ccc(N(C)C)cc1 (configuration not stated)	1	-3	3	24*	-6
O=S1(=O)c2ccccc2OC(COCc2ccccc2)CN1C1CC1 (configuration not stated)	2	-3	7	26*	-4
N#Cc1cc(-c2ccccc2)nc(Oc2ccccc2)n1	1	-1	3	-2	5
COc1ccc(Cl)cc1-c1cc(C(=O)NC2CCCCC2)[nH]n1	0	1	-1	-1	3
Cc1ccc(-c2n[nH]c(=S)c3ccccc23)cc1	-4	2	6	40*	-4
O=[N+]([O-])c1ccc(/C=C/c2ccncc2)cc1	3	-3	3	1	-10
O=C1C2CCCCN2C(=O)N1CCCN1CCN(c2ccc(F)cc2)CC1 (configuration not stated)	.	-2	.	.	.
CCOC(=O)[C@@]12CN(C(=O)OC(C)(C)C)CC=C1N(Cc1ccc(OC)cc1)C(=O)[C@H]2CC(=O)NCc1ccc(C)o1	-2	.	0	0	-5
Cc1c(Br)c(=O)oc2c(Br)c(O)c(O)cc12	-3	-1	10	31*	-10
Cc1ccc(-c2cc(C(=O)N/N=C/C=C/c3ccccc3)n[nH]2)s1	0	1	2	0	-11
Cc1ccc(S(=O)(=O)N2CCCC2c2cccc3[nH]cc(C)c23)cc1 (configuration not stated)	4	.	5	-2	-6
O=C(Nc1ccccc1)c1ccc[n+](Cc2ccc([N+](=O)[O-])cc2)c1	4	3	-1	69*	1
SMILES	LEDGF integ inh	Rin1-Abl PPI inh	MBD2 DNA inh	UHRF1 binding	TDP2 absorb
COc1ccccc1N1CCN(Cc2ccc(OC)c(OC)c2OC)CC1	-1	0	-5	1	3
N#Cc1ccc(/C=C/C(=O)c2ccc3c(c2)OCO3)cc1	2	1	-2	26*	-6
Cc1ccc(F)cc1C(=O)N1CCOCC1c1cc(C(=O)Nc2ccccc2)no1 (configuration not stated)	-1	-1	-1	33*	-2
O=C(Nc1nccs1)C1(C(=O)C2CC2)CC(c2ccccn2)=NO1 (configuration not stated)	-1	.	0	-1	8
CCOc1ccc(Cl)cc1C(c1c(C)[nH][nH]c1=O)c1c(C)[nH][nH]c1=O	1	0	-10	-10	2
CCc1sc(C(=O)NCc2ccco2)cc1Br	13	-1	2	26*	-14
CN1C2=NC(c3ccc4ccccc4c3)CC(=O)N2/C(=C\c2ccccc2)C1c1ccccc1C(F)(F)F (configuration not stated)	-3	.	6	1	3
COc1ccc(NC(=S)NN2CCN(C)CC2)cc1OC	3	2	-1	22*	-4
Cc1cc(C)n2nc(-c3ccccc3)cc2n1	-2	1	3	-3	0
C=CCn1c(SCC(=O)Nc2ccccc2-c2ccccc2)nnc1-c1ccc(Cl)cc1	3	.	3	4	-12
Cc1ccc(C(=O)N2CCC(C)CC2)cc1NC1=NC2CS(=O)(=O)CC2S1 (configuration not stated)	1	8	-1	0	-3
N#C/C(=C\c1ccncc1)c1nc2ccccc2c(=O)[nH]1	1	4	-1	44*	2
CC(C)c1ccc(S(=O)(=O)/N=C2/C=C(Sc3ncn[nH]3)C(=O)c3ccccc32)cc1	.	7.7*	.	.	.
Cc1cc(/C=C(/C#N)c2nc3ccccc3[nH]2)c(C)n1-c1cc(C(=O)O)cc(C(=O)O)c1	13	1	1	23*	4
CC1CN(Cc2c(O)ccc3c(=O)c(-c4ccccc4)coc23)CC(C)O1 (configuration not stated)	0	0	-2	-1	3
CCOc1nc(Nc2ccc(OC)c(Cl)c2)nc(OCC)n1	-5	-1	3	36*	0
CC(C)Oc1ccc(CCC(=O)N/N=C/c2ccncc2)cc1	-3	-1	0	27*	-3
COC(=O)[C@]12C[C@H](CC(=O)N3CCN(C(=O)C4CC4)CC3)C(=O)N(Cc3ccco3)C1=C[C@H](COCc1ccccc1)O[C@@H]2C	0	.	3	1	-1
Cc1ccc(Cc2c(-c3cccc(Br)c3)nc3ccc(Br)cn23)cc1	7	2	4	21	0
Fc1cccc(Cc2c(-c3ccccc3)nc3c4ccccc4ccn23)c1	0	.	8	21*	-6
CN(c1cccnc1)c1ccc(NC(=O)Cc2c[nH]c3ccccc23)cc1Br	-1	.	4	8	-1
